This note sets out measurements from ChEMBL document CHEMBL1155478, “Novel C-aryl glucoside SGLT2 inhibitors as potential antidiabetic agents: Pyridazinylmethylphenyl glucoside congeners” (Bioorg Med Chem Lett, 2010).

The target of data set [1] is T1, Sodium/glucose cotransporter 2 (Homo sapiens, UniProt P31639).
T1 sequence (P31639 whole entry): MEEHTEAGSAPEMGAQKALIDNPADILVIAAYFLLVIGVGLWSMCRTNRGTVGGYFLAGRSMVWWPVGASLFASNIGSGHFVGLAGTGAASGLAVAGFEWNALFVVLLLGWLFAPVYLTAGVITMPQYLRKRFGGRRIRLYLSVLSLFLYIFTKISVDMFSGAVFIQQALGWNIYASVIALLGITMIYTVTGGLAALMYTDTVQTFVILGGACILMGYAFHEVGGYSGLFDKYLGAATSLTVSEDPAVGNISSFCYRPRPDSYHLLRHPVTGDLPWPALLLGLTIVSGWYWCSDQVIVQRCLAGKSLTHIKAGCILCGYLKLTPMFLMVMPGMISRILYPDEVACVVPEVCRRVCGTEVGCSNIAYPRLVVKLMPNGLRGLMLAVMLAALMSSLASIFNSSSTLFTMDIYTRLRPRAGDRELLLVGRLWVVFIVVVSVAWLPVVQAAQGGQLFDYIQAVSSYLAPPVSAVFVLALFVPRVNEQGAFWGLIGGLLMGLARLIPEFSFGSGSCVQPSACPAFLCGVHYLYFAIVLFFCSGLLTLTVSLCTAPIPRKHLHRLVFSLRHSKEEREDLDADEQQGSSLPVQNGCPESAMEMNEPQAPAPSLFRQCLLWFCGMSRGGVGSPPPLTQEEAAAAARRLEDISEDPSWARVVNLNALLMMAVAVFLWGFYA
The experiment in a line: Inhibition of human SGLT2 expressed in CHO cells assessed as [14C]alpha-methyl-D-glucopyranoside uptake after 2 hrs by liquid scintillation counting. In kind it is cell-based. In a few lines:
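CHO cells stably transfected with hSGLT2 (pcDNA3.1(+), G418-selected), seeded at 5 × 10⁴ cells/well and used 1 day later. Cells pre-incubated 10 min at 37 °C in Na⁺-free choline chloride buffer pH 7.4. Then incubated 2 h at 37 °C in NaCl uptake buffer with 1 mM unlabeled AMG plus ¹⁴C-AMG, with inhibitor or DMSO. Washed with 10 mM AMG buffer; radioactivity counted by liquid scintillation.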

The nature of data set [2]: Elimination half life in Sprague-Dawley rat at 5 mg/kg, po. In kind it is ADME, organism-based. Details: dose 5 mg/kg, route oral. The settings on record: in vivo, read-out: beta t1/2 (converted). The essentials: (§1)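 Male SD rats given a single oral dose of 5 mg/kg. Plasma sampled to obtain Cmax, time to Cmax and elimination half-life after oral dosing. Oral bioavailability (F) determined.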

Data set [3] can be described thus: Oral bioavailability in Sprague-Dawley rat at 5 mg/kg. The data set is classed as ADME, organism-based. The settings on record: in vivo. In a few lines:
as §1

The nature of the next data set: in vivo. The settings on record: Sprague-Dawley, rat, po, 5 mg/kg.
A short description of data set [4]: Cmax in Sprague-Dawley rat at 5 mg/kg, po after 0.33 hrs. In kind it is ADME, organism-based. Details: dose 5 mg/kg, route oral. To be noted: in vivo. In a few lines: as §1
Data set [5] deals with Rattus norvegicus. The experiment in a line: Increase of urinary glucose excretion in normal Sprague-Dawley rat at 10 mg/kg, po subsequently dosed orally with 50% aqueous glucose solution measured up to 24 hrs relative to control. In kind it is functional, Urine.
Data set [6] has as its system Rattus norvegicus. The experiment in a line: Increase of urinary glucose excretion in normal Sprague-Dawley rat assessed per 200 g of body weight at 10 mg/kg, po subsequently dosed orally with 50% aqueous glucose solution measured up to 24 hrs (RVB = […] mg/200 g of body weight). In kind it is functional, Urine.
Data set [7] relates to Rattus norvegicus. Briefly: Increase of urinary volume in normal Sprague-Dawley rat at 10 mg/kg, po subsequently dosed orally with 50% aqueous glucose solution measured up to 24 hrs relative to control. The data set is classed as functional, Urine.
Data set [8] relates to Rattus norvegicus. Briefly: Increase of urinary volume in normal Sprague-Dawley rat assessed […] at 10 mg/kg, po subsequently dosed orally with 50% aqueous glucose solution measured up to 24 hrs (RVB = 3.9 +/- 0.23 ml/200 mg body weight).

Structures are written as SMILES. pIC50: −log10 of the molar value.

What is called pIC50 is the IC50 on a negative log10 scale, so that one unit is a factor of ten. For `COc1cccc(-c2ccc(Cc3cc([C@@H]4O[C@H](CO)[C@@H](O)[C@H](O)[C@H]4O)ccc3Cl)nn2)c1`, in data set [1], the pIC50 is 6.45.

The term bioavailability denotes dose-corrected exposure relative to a reference, in per cent. Usually Cmax stands for the peak of the concentration-time curve. Take `CCOc1ccc(Cc2cc([C@@H]3O[C@H](CO)[C@@H](O)[C@H](O)[C@H]3O)ccc2Cl)cc1` [DAPAGLIFLOZIN]: the half-life in data set [2] is 4 h. For the same molecule, the bioavailability in [3] was found to be 88.4%. This molecule gave a Cmax at 0.67 h in “in vivo” of 2500 ng/mL.

In [4], `CSc1ccc(Cc2cc([C@@H]3O[C@H](CO)[C@@H](O)[C@H](O)[C@H]3O)ccc2Cl)nn1` displayed a Cmax of 310 ng/mL. Moreover, in [2], the half-life is 1.94 h. The molecule also returned a bioavailability in [3] of 26.1%. Further, the figures for the “fold change (FC)” value with Rattus norvegicus [5] and in the data set with Rattus norvegicus [7] were 180 and 1.3, respectively. Also, the Activity with Rattus norvegicus [6] was found to be 344 mg; in the data set with Rattus norvegicus [8], 5.07 mL.

`Cc1nnc(Cc2cc([C@@H]3O[C@H](CO)[C@@H](O)[C@H](O)[C@H]3O)ccc2Cl)c2ccccc12`: the pIC50 in data set [1] is less than 5.00.

Take `CC(C)Oc1ccc(Cc2cc([C@@H]3O[C@H](CO)[C@@H](O)[C@H](O)[C@H]3O)ccc2Cl)nn1`: the pIC50 in [1] was 6.96.
